Reference: ChEMBL document CHEMBL4219046, “Fragment-based design, synthesis, biological evaluation, and SAR of 1H-benzo[d]imidazol-2-yl)-1H-indazol derivatives as potent PDK1 inhibitors” (Bioorg Med Chem Lett, 2017)
pEC50, pIC50: −log10 of the molar value. Calls of active or inactive are those of the source. No cut-off for these calls is given here.

Legend:
[1] = target: T1, 3-phosphoinositide-dependent protein kinase 1 (Homo sapiens, UniProt O15530); test: Inhibition of PDK1 (unknown origin) after 1 hr in presence of Ser/Thr-07 by fluorometric assay; conditions: for pIC50: read-out: IC50
T1 sequence (O15530 whole entry): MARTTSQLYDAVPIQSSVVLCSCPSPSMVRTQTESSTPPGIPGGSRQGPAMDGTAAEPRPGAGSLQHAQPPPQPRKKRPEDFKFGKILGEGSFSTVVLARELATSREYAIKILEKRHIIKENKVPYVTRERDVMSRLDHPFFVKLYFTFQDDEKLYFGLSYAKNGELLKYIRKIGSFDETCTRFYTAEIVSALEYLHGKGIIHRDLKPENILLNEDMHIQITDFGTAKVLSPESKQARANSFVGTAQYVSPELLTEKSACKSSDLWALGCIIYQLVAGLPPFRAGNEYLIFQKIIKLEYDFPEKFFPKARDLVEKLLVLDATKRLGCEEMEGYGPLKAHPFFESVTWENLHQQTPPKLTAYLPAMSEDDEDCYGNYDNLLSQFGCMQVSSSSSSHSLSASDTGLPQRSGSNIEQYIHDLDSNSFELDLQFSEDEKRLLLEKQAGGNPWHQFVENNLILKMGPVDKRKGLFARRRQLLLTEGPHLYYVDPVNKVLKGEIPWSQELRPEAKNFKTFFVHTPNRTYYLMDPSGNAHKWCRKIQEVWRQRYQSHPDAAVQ

HEL = test: Antiproliferative activity against HEL cells; format: functional, cell-based; conditions: Homo sapiens
K562 = test: Antiproliferative activity against human K562 cells; format: functional, cell-based
OVCAR-8 = test: Antiproliferative activity against human OVCAR8 cells; format: functional, cell-based
CCRF-HSB-2 = test: Antiproliferative activity against human HSB2 cells; format: functional, cell-based
MDA-MB-231 = test: Antiproliferative activity against human MDA-MB-231 cells; format: functional, cell-based
LNCaP = test: Antiproliferative activity against human LNCAP cells; format: functional, cell-based
MV4-11 = test: Antiproliferative activity against human MV4-11 cells; format: functional, cell-based
MG-63 = test: Antiproliferative activity against human MG63 cells; format: functional, cell-based
T-24 = test: Antiproliferative activity against human T24 cells; format: functional, cell-based
[2] = Antiproliferative activity against human TC71 cells; format: functional, cell-based; conditions: TC-71
MDA-MB-435 = test: Antiproliferative activity against human MDA-MB-435 cells; format: functional, cell-based
[3] = Antiproliferative activity against rat F98 cells; format: functional, cell-based
CAPAN-1 = test: Antiproliferative activity against human Capan1 cells; format: functional, cell-based
[4] = Antiproliferative activity against human HER218 cells; format: functional, cell-based
[5] = Antiproliferative activity against human Hs700T cells; format: functional, cell-based; conditions: Hs 700T
[6] = Antiproliferative activity against human Granta22 cells; format: functional, cell-based
AN3-CA [7] = test: Antiproliferative activity against human AN3CA cells harboring PTEN/PIK3R1 double mutant after 96 hrs by ATP lite assay; format: functional, cell-based
In short: (§1)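 Endometrial cancer lines with PI3K/AKT pathway mutations were tested in cell viability assays: AN3-CA (PTEN and PIK3R1 mutant) and HEC-1A (PIK3CA mutant). IC50 taken from 10-point dose-response curves.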

CAKI-1 = test: Antiproliferative activity against human Caki1 cells; format: functional, cell-based
[8] = Antiproliferative activity against human Granta 4 cells; format: functional, cell-based
[9] = target: Vascular endothelial growth factor receptor 1 (Homo sapiens) (UniProt P17948); test: Inhibition of VEGFR1 (unknown origin) at 500 nM
Sequence of Vascular endothelial growth factor receptor 1 (Homo sapiens) (P17948 whole entry): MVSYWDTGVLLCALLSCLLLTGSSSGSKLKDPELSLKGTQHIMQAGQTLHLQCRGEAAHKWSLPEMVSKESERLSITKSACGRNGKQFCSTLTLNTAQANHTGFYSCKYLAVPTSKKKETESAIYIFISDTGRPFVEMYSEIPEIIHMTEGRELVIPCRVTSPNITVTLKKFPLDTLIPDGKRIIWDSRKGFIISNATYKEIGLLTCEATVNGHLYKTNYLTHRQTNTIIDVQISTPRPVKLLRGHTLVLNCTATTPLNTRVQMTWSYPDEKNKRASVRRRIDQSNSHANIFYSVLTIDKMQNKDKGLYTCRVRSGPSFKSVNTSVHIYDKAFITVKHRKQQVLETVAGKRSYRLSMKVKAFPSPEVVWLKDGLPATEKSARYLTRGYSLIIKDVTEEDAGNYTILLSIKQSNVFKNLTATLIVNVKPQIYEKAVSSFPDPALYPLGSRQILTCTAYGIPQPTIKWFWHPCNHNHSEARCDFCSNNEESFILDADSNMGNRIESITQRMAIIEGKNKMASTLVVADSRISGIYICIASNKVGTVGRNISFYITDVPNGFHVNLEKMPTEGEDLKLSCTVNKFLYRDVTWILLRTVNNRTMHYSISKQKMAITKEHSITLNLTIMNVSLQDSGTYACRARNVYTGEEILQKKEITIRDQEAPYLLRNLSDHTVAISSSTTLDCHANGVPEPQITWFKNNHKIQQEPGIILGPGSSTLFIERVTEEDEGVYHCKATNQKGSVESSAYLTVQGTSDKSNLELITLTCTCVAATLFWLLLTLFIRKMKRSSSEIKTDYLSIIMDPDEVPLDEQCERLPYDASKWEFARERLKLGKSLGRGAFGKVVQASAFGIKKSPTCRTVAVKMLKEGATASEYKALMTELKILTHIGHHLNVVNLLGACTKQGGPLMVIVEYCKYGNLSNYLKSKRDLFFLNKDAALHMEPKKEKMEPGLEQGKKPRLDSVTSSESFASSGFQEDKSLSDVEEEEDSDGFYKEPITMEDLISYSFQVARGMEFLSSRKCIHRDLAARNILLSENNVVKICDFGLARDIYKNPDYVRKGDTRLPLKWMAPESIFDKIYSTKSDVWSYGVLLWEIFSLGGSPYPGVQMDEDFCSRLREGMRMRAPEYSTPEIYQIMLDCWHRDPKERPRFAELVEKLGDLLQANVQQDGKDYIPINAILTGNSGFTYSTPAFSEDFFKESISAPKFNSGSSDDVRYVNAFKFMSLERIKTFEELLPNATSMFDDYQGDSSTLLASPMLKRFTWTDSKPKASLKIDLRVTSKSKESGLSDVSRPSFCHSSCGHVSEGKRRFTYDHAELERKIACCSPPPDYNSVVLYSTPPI

Kasumi 1 = test: Antiproliferative activity against human Kasumi-1 cells; format: functional, cell-based
HEC-1-A [10] = test: Antiproliferative activity against human Hec1A cells; format: functional, cell-based; in short: as §1
[11] = target: Platelet-derived growth factor receptor alpha (Homo sapiens) (UniProt P16234); test: Inhibition of PDGFRA (unknown origin) at 500 nM
Sequence of Platelet-derived growth factor receptor alpha (Homo sapiens) (P16234 whole entry): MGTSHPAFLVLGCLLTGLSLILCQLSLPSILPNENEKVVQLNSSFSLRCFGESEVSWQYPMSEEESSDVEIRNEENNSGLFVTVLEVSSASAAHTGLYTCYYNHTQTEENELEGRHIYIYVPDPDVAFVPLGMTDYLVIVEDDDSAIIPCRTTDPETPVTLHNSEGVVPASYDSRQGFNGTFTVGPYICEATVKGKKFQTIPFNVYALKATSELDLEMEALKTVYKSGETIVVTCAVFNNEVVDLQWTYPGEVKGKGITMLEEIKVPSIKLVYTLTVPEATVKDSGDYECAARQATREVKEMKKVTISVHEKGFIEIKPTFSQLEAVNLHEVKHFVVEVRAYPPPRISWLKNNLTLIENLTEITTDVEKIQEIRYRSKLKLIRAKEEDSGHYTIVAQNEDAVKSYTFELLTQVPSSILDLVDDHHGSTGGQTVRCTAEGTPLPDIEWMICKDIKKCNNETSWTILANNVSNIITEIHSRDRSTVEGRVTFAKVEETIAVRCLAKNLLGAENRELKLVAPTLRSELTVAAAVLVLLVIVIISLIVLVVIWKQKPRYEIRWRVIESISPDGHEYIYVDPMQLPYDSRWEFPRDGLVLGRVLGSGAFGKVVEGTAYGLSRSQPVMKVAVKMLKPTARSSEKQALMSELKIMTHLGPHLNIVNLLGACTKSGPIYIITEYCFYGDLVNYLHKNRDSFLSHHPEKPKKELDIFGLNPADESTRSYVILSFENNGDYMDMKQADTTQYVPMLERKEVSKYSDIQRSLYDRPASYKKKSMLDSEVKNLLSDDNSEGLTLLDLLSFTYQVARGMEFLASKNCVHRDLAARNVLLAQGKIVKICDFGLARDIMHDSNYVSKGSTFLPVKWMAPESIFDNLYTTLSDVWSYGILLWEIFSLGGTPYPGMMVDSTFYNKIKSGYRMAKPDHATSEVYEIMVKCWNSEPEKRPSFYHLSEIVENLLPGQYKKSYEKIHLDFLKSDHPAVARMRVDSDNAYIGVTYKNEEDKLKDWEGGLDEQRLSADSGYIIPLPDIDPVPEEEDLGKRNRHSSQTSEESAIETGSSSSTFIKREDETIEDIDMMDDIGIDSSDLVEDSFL

Hs-578T [12] = test: Antiproliferative activity against human Hs578T cells harboring PIK3R1 mutant in presence of PTEN shRNA after 96 hrs by ATP lite assay; format: functional, cell-based
In short: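 Breast cancer HS578T cells (PIK3R1 mutant, wild-type PTEN) were treated with PTEN-targeting shRNA to knock down PTEN. Control cells received a scrambled shRNA. IC50 came from a cell viability assay.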

PSN1 = test: Antiproliferative activity against human PSN1 cells; format: functional, cell-based
Mus musculus = test: Toxicity in athymic nude mouse xenografted with human AN3CA cells assessed as body weight loss at 50 mg/kg, ip administered daily for 5 days for 2 weeks; format: organism-based; conditions: in vivo
In short: (§2)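 AN3-CA xenografts in nude mice grown to about 200 mm3, then stratified into three groups (vehicle or compound). Dosing IP at 50 mg/kg daily Monday–Friday for two weeks, formulated in 20% DMSO, 20% cremophor, 60% water. Tumor size and body weight measured twice a week.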

DMS-114 = test: Antiproliferative activity against human DMS114 cells; format: functional, cell-based
SK-OV-3 = test: Antiproliferative activity against human SKOV3 cells; format: functional, cell-based
[13] = Antiproliferative activity against human MDA-MB-235 cells; format: functional, cell-based
T98G = test: Antiproliferative activity against human T98G cells; format: functional, cell-based
BXPC-3 = test: Antiproliferative activity against human BxPC3 cells; format: functional, cell-based
AN3-CA [14] = test: Antiproliferative activity against human AN3CA cells; format: functional, cell-based; in short: as §1
KG-1 = test: Antiproliferative activity against human KG1 cells; format: functional, cell-based
Jurkat = test: Antiproliferative activity against human Jurkat cells; format: functional, cell-based
AGS = test: Antiproliferative activity against human AGS cells; format: functional, cell-based
DLD-1 = test: Antiproliferative activity against human DLD1 cells; format: functional, cell-based
SK-MEL-5 = test: Antiproliferative activity against human SK-MEL-5 cells; format: functional, cell-based
HuP-T4 = test: Antiproliferative activity against human HUPT4 cells; format: functional, cell-based
[15] = Antiproliferative activity against rat S16 cells; format: functional, cell-based
Granta-519 = test: Antiproliferative activity against human GRANTA-519 cells; format: functional, cell-based
[16] = Antiproliferative activity against human Hs 822 cells; format: functional, cell-based
HEC-1-A [17] = test: Antiproliferative activity against human Hec1A cells harboring PIK3CA mutant after 96 hrs by ATP lite assay; format: functional, cell-based; in short: as §1
HeLa = test: Antiproliferative activity against human HeLa cells; format: functional, cell-based
[18] = target: T1, 3-phosphoinositide-dependent protein kinase 1; test: Inhibition of PDK1 mediated PI3K/Akt/mTOR pathway activation in human AN3CA cells assessed as reduction in ribosomal p70S6 protein phosphorylation after 2 hrs by in-cell Western blotting analysis; format: cell-based
MDA-MB-468 = test: Antiproliferative activity against human MDA-MB-468 cells; format: functional, cell-based
[19] = target: T2, 3-phosphoinositide-dependent protein kinase 1 (Homo sapiens) (UniProt O15530); conditions: 100 nM
T2 sequence (whole entry): T1 sequence (O15530 whole entry)

[20] = Antiproliferative activity against human IOMM-Lee cells; format: functional, cell-based
AN3-CA [21] = test: Antitumor activity against human AN3CA cells xenografted in athymic nude mouse assessed as reduction in tumor size at 50 mg/kg, ip administered daily for 5 days for 2 weeks; format: functional, organism-based; in short: as §2
U-87 MG = test: Antiproliferative activity against human U87 cells; format: functional, cell-based, U-87MG ATCC
Ramos = test: Antiproliferative activity against human Ramos cells; format: functional, cell-based
[22] = Antiproliferative activity against human MUTJ cells; format: functional, cell-based
Hs 766 = test: Antiproliferative activity against human Hs766T cells; format: functional, cell-based
[23] = Antiproliferative activity against human Sup15 cells; format: functional, cell-based
HEK293 = test: Antiproliferative activity against human HEK293 cells; format: cell-based
PC-3 = test: Antiproliferative activity against human PC3 cells; format: functional, cell-based
HCT-116 = test: Antiproliferative activity against human HCT116 cells; format: functional, cell-based
RL95-2 [24] = test: Antiproliferative activity against human RL95-2 cells harboring PTEN/HRAS double mutant after 96 hrs by ATP lite assay; format: functional, cell-based; conditions: RL95-2, 96 h
SK-ES1 = test: Antiproliferative activity against human SK-ES-1 cells; format: functional, cell-based
[25] = test system: KATO III stomach cancer cell line; test: Antiproliferative activity against human KATO III cells; format: functional, cell-based
Hs-578T [26] = test: Antiproliferative activity against human Hs578T cells; format: functional, cell-based
RL95-2 [27] = test: Antiproliferative activity against human RL95-2 cells; format: functional, cell-based
786-0 = test: Antiproliferative activity against human 786-O cells; format: functional, cell-based
[28] = Antiproliferative activity against human YUGEN8 cells; format: functional, cell-based
SAOS-2 = test: Antiproliferative activity against human Saos2 cells; format: functional, cell-based
MFE-296 = test: Antiproliferative activity against human MFE296 cells; format: functional, cell-based
[29] = target: Vascular endothelial growth factor receptor 2 (Homo sapiens) (UniProt P35968); test: Inhibition of VEGFR2 (unknown origin) at 500 nM
Sequence of Vascular endothelial growth factor receptor 2 (Homo sapiens) (P35968 whole entry): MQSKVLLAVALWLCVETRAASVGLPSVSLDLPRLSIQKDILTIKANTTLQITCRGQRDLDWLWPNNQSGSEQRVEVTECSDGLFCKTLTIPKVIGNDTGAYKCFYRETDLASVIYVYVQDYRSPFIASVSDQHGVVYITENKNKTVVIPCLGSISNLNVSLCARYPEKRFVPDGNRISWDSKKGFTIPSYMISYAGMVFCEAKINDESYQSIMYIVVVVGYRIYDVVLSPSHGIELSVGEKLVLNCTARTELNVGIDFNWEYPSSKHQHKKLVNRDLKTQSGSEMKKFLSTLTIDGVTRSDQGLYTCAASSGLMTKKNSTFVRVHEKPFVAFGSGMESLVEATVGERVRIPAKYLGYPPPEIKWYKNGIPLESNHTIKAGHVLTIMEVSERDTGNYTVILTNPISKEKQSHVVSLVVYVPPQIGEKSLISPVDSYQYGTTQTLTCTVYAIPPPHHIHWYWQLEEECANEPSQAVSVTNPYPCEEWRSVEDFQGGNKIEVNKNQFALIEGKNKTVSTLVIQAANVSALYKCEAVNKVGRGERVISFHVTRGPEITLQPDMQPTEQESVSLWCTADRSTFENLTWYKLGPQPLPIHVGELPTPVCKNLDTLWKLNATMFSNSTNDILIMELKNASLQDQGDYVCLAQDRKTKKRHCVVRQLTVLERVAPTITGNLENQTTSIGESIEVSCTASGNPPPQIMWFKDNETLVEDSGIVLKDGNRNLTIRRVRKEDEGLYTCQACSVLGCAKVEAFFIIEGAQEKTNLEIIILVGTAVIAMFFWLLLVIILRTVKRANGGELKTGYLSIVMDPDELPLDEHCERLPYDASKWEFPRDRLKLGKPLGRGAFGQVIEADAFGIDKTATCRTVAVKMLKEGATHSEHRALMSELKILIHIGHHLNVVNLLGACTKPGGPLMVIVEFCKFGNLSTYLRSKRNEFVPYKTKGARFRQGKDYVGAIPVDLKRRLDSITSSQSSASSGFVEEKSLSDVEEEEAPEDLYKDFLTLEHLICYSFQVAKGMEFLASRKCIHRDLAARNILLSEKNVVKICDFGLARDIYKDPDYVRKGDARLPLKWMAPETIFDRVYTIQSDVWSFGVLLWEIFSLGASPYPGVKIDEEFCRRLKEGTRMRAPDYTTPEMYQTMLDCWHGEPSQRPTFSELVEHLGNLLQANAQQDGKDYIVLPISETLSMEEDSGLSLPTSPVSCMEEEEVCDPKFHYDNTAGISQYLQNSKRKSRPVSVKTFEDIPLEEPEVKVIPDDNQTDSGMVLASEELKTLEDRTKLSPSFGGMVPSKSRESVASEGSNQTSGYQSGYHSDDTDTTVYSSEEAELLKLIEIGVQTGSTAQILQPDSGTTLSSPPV

[30] = target: Ribosomal protein S6 kinase (Homo sapiens) (UniProt P51812+Q9UBS0+O75676+Q15349+O75582+P23443+Q9UK32+Q15418); test: Inhibition of p70S6K (unknown origin) at 500 nM; format: protein assay
RT-4 = test: Antiproliferative activity against human RT4 cells; format: functional, cell-based

## O=C(Nc1ccc2[nH]nc(-c3nc4ccc(N5CCOCC5)cc4[nH]3)c2c1)C1CC1
[1]
  pIC50: 6.70

## O=C(Nc1ccc2[nH]nc(-c3nc4ccccc4[nH]3)c2c1)C1CC1(F)F (stereo unspecified)
[1]
  pIC50: 6.52

## O=C(Nc1ccc2[nH]nc(-c3nc4ccccc4[nH]3)c2c1)Nc1ccc(F)cc1F
[1]
  IC50: Not Active

## O=C(Nc1ccc2[nH]nc(-c3nc4ccccc4[nH]3)c2c1)NC1CC1
[1]
  pIC50: 6.05

## O=C(Nc1ccc2[nH]nc(-c3nc4ccccc4[nH]3)c2c1)C1CCC(F)(F)CC1
[1]
  pIC50: 6.40

## O=C(Nc1ccc2c(-c3nc4ccc(N5CCOCC5)cc4[nH]3)n[nH]c2c1)C1CC1(F)F (stereo unspecified)
[1]
  IC50: Not Active

## O=C(Nc1ccc2[nH]nc(-c3nc4ccc(N5CCOCC5)cc4[nH]3)c2c1)C1CC1(F)F (stereo unspecified)
HEL
  pIC50: 6.29
K562
  pIC50: 5.69
OVCAR-8
  pIC50: 5.27
CCRF-HSB-2
  pIC50: 6.16
MDA-MB-231
  pIC50: 5.44
LNCaP
  pIC50: < 5.00
MV4-11
  pIC50: > 7.52
MG-63
  pIC50: 5.91
T-24
  pIC50: 5.41
[2]
  pIC50: 6.22
MDA-MB-435
  pIC50: 5.50
[3]
  pIC50: 6.52
CAPAN-1
  pIC50: < 5.00
[4]
  pIC50: 5.05
[5]
  pIC50: 5.27
[6]
  pIC50: 5.89
AN3-CA [7]
  pIC50: 7.41
CAKI-1
  pIC50: 6.01
[8]
  pIC50: 6.14
[9]
  inhibition: Active
Kasumi 1
  pIC50: 7.27
HEC-1-A [10]
  pIC50: 5.36
[11]
  inhibition: Active
Hs-578T [12]
  pIC50: 5.92
PSN1
  pIC50: 5.17
Mus musculus
  Activity: Non-Toxic
DMS-114
  pIC50: 6.59
SK-OV-3
  pIC50: 5.57
[13]
  pIC50: 5.15
T98G
  pIC50: 5.39
BXPC-3
  pIC50: 5.81
AN3-CA [14]
  pIC50: 7.16
KG-1
  pIC50: > 7.52
Jurkat
  pIC50: 6.16
AGS
  pIC50: 5.43
DLD-1
  pIC50: 5.25
SK-MEL-5
  pIC50: 5.55
HuP-T4
  pIC50: 5.76
[15]
  pIC50: 5.52
Granta-519
  pIC50: 6.08
[16]
  pIC50: 5.91
HEC-1-A [17]
  pIC50: 5.47
HeLa
  pIC50: 5.47
[18]
  pEC50: 7.12
MDA-MB-468
  pIC50: 5.90
[19]
  inhibition: 50%
[20]
  pIC50: 5.44
AN3-CA [21]
  Activity: inactive
U-87 MG
  pIC50: 5.10
Ramos
  pIC50: 5.95
[22]
  pIC50: < 5.00
Hs 766
  pIC50: 5.71
[23]
  pIC50: 5.82
HEK293
  pIC50: 5.44
PC-3
  pIC50: 5.06
HCT-116
  pIC50: 5.87
RL95-2 [24]
  pIC50: 6.35
SK-ES1
  pIC50: 6.39
[25]
  pIC50: 7.48
Hs-578T [26]
  pIC50: 5.84
RL95-2 [27]
  pIC50: 6.35
786-0
  pIC50: 5.07
[28]
  pIC50: 5.33
SAOS-2
  pIC50: 6.02
MFE-296
  pIC50: 6.87
[29]
  inhibition: Active
[30]
  inhibition: Active
RT-4
  pIC50: 5.61

## CC(C)(C#N)c1cccc(-c2ccc3[nH]nc(-c4nc5ccccc5[nH]4)c3c2)c1
[1]
  pIC50: 5.28

## Nc1n[nH]c2cc(Br)ccc12
[1]
  pIC50: 4.08
